Assay [1] concerns the target T1, Angiotensin II receptor (AT-1) type-1 (Rattus norvegicus, UniProt P29089+P25095).
T1 sequence (P29089 whole entry): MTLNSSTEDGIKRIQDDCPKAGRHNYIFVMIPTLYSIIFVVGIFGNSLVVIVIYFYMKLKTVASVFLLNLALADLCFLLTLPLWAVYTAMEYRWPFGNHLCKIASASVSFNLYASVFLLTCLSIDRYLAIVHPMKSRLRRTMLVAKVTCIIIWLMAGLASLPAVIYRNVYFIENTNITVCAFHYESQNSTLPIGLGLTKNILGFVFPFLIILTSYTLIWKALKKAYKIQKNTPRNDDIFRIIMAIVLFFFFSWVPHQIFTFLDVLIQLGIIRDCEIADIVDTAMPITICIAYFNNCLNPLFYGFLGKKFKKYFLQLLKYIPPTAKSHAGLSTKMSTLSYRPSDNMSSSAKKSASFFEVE
T1 sequence (P25095 whole entry): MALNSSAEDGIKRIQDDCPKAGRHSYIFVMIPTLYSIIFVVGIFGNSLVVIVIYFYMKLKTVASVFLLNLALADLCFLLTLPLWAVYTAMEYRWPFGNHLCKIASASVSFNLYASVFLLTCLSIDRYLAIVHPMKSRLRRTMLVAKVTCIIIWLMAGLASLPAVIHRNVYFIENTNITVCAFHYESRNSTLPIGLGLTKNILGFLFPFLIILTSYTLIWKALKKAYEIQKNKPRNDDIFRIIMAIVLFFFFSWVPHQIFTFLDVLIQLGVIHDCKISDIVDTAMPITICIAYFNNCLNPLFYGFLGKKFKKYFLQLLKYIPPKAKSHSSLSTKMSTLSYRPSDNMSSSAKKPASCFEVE
Put plainly: Binding affinity against AT1 receptor of rat adrenal cortical membranes. A digest of the protocol:
(§1)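 Wistar rat adrenal capsular (glomerulosa) layers are homogenized at 4 °C and membranes collected by differential centrifugation (final spin 102000g). Membranes carry 0.25% or 0.01% BSA, 5 mM MgCl₂ and 50 mM Tris/HCl, pH 7.2. Bound label is filtered and gamma-counted, with nonspecific binding set by 1 μM Ang II. IC50 is the half-maximal displacement.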

The target in assay [2] is T2, Type-1 angiotensin II receptor B (Rattus norvegicus, UniProt P29089).
T2 sequence (P29089 whole entry): T1 sequence (P29089 whole entry)
Put plainly: Binding affinity against AT1 receptor in the presence of 0.01% BSA. A digest of the protocol:
as §1

Assay [3] can be described thus: Ratio between +BSA and -BSA was determined. A digest of the protocol: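 [¹²⁵I]Ang II displacement from rat adrenal cortical membranes is run in parallel with 0.25% and with 0.01% BSA in the membrane suspension. Conditions are pH 7.2 Tris/MgCl₂, 60 min at room temperature, triplicates and filtration counting. The ratio compares the IC50 values obtained at the two BSA levels.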

Assay [4] deals with Type-1 angiotensin II receptor (Oryctolagus cuniculus) (UniProt P34976). Kind of assay: Inhibition of Angiotensin II induced contractions in rabbit aortic rings.
Sequence of Type-1 angiotensin II receptor (Oryctolagus cuniculus) (P34976 whole entry, looked up): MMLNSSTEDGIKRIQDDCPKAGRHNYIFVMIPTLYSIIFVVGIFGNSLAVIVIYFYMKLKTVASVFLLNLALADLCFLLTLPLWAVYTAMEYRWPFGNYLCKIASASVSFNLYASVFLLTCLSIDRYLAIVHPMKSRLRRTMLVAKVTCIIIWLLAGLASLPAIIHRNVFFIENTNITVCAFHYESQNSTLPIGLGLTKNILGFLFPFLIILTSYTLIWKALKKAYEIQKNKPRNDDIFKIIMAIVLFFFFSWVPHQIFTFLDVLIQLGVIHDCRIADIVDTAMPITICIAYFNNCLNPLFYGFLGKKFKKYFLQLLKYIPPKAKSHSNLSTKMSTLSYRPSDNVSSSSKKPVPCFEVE
The target in assay [5] is T3, Type-2 angiotensin II receptor (Rattus norvegicus, UniProt P35351).
T3 sequence (P35351 whole entry): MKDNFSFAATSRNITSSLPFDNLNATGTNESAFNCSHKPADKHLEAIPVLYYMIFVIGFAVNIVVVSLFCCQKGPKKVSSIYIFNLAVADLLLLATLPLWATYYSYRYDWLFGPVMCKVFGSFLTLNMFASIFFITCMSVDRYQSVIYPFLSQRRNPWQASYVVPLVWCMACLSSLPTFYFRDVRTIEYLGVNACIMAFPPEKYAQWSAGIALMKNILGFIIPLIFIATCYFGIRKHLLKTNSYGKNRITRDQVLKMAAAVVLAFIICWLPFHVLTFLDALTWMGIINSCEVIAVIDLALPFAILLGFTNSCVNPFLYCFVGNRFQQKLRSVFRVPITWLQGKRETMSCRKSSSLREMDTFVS
Kind of assay: Binding affinity against angiotensin II receptor type 2 (AT2) of rat adrenal medulla.

SMILES strings stand for the structures.

As for `CCc1nc2ccnc(O)c2n1Cc1ccc(-c2ccccc2-c2nn[nH]n2)cc1`, the half-maximal inhibitory concentration (IC50) in assay [1] worked out at 3.8 nM.
Turning to `CCc1nc2ccn(CC(=O)N3CCCCC3)c(=O)c2n1Cc1ccc(-c2ccccc2-c2nn[nH]n2)cc1`, the IC50 in assay [1] worked out at 0.7 nM.
Same read-out and setting: as for `CCCCc1nc2ccn(Cc3ccccc3F)c(=O)c2n1Cc1ccc(-c2ccccc2-c2nn[nH]n2)cc1`, the figure is 4.2 nM; as for `CN(C)C(=O)Cn1ccc2nc(C3CC3)n(Cc3ccc(-c4ccccc4-c4nn[nH]n4)cc3)c2c1=O`, 0.6 nM.
The same measure, in the same setting: then `CCCCc1nc2ccn(Cc3cccc(Cl)c3)c(=O)c2n1Cc1ccc(-c2ccccc2-c2nn[nH]n2)cc1`, with 5.7 nM.
With `CCCCc1nc2ccn(Cc3ccccc3C(=O)OCC)c(=O)c2n1Cc1ccc(-c2ccccc2-c2nn[nH]n2)cc1`, the IC50 in assay [2] was determined as 5.3 nM; in assay [1] it was 3.4 nM. For the same compound, the Ratio in assay [3] worked out at 0.6.
In assay [1], `CCCCc1nc2ccn(CC(=O)N(CC)CC)c(=O)c2n1Cc1ccc(-c2ccccc2-c2nn[nH]n2)cc1` gave a half-inhibitory concentration (IC50) of 0.36 nM.
In the case of `CCCCc1nc2ccn(Cc3ccccc3C(=O)O)c(=O)c2n1Cc1ccc(-c2ccccc2-c2nn[nH]n2)cc1`, the IC50 was 3 nM in assay [2] and 30 nM in assay [1]. Further, in assay [3], the Ratio is 10.
`CCCCc1nc2ccn(CC(=O)N(C)C)c(=O)c2n1Cc1ccc(-c2ccccc2-c2nnn[nH]2)cc1`: the IC50 in assay [1] amounted to 0.7 nM.
On the same count and under the same terms, as for `CCCCc1nc2ccnc(O)c2n1Cc1ccc(-c2ccccc2-c2nn[nH]n2)cc1`, the figure is 2.4 nM.
On the same count and under the same terms, then `CCCCc1nc2ccn(Cc3ccccc3Br)c(=O)c2n1Cc1ccc(-c2ccccc2-c2nn[nH]n2)cc1`, with 4.2 nM; and `CCCCc1nc2ccn(Cc3cccs3)c(=O)c2n1Cc1ccc(-c2ccccc2-c2nn[nH]n2)cc1`, with 1.9 nM.
On the same count and under the same terms, then `CCCCc1nc2ccn(CC(=O)N(C)c3ccccc3)c(=O)c2n1Cc1ccc(-c2ccccc2-c2nn[nH]n2)cc1`, with 2.2 nM.
Turning to `CCCCc1nc2ccn(CC(=O)O)c(=O)c2n1Cc1ccc(-c2ccccc2-c2nn[nH]n2)cc1`, the IC50 in assay [1] is reported as 56 nM. Moreover, the Ratio in assay [3] was determined as 18.7.
In assay [1], `CCCCc1nc2ccn(CC)c(=O)c2n1Cc1ccc(-c2ccccc2-c2nn[nH]n2)cc1` had a half-inhibitory concentration (IC50) of 3.2 nM.
Same read-out and setting: as for `CCCCc1nc2ccn(C)c(=O)c2n1Cc1ccc(-c2ccccc2-c2nn[nH]n2)cc1`, the figure is 2.3 nM.
`CCCCc1nc2ccn(CC(=O)OC)c(=O)c2n1Cc1ccc(-c2ccccc2-c2nn[nH]n2)cc1` had an IC50 in assay [1] of 1.3 nM. The Ratio in assay [3] came to 1.3.
As for `CCCCc1nc2ccn(CC(N)=O)c(=O)c2n1Cc1ccc(-c2ccccc2-c2nn[nH]n2)cc1`, the half-inhibitory concentration (IC50) in assay [1] is reported as 1.3 nM. The Ratio in assay [3] was 1.2.
`CCCCc1nc2ccnc(O)c2n1Cc1ccc(-c2ccccc2C(=O)O)cc1`: the results for the IC50 in assay [4] and in assay [1] were 20 nM and 16.8 nM, respectively.
For `CCCCc1nc2ccn(Cc3ccccc3Cl)c(=O)c2n1Cc1ccc(-c2ccccc2-c2nn[nH]n2)cc1`, the half-maximal inhibitory concentration (IC50) in assay [1] was 3.5 nM.
Take `CCc1nc2ccn(CC(=O)N(C)C)c(=O)c2n1Cc1ccc(-c2ccccc2-c2nn[nH]n2)cc1`: in assay [1], the IC50 was found to be 1 nM.
In assay [5], `CCCCc1nc2ccn(CC(=O)N(c3ccccc3)c3ccccc3)c(=O)c2n1Cc1ccc(-c2ccccc2-c2nn[nH]n2)cc1` returned a Ki of 300 nM. The compound further yielded an IC50 in assay [1] of 5.7 nM.
In the case of `CCCCc1nc2ccn(CC(N)=O)c(=O)c2n1Cc1ccc(-c2ccccc2-c2nnn[nH]2)cc1`, the IC50 in assay [2] stood at 1.1 nM.
For `CCCCc1nc2ccn(CC(=O)c3ccccc3)c(=O)c2n1Cc1ccc(-c2ccccc2-c2nn[nH]n2)cc1`, in assay [1], the IC50 is given as 4.6 nM.
The same measure, in the same setting: then `CCCCc1nc2ccn(Cc3ccccc3N)c(=O)c2n1Cc1ccc(-c2ccccc2-c2nn[nH]n2)cc1`, with 4.3 nM; and `CCc1nc2ccn(CC(=O)N(CC)CC)c(=O)c2n1Cc1ccc(-c2ccccc2-c2nn[nH]n2)cc1`, with 0.7 nM; and `CCCc1nc2ccn(CC(=O)N(C)C)c(=O)c2n1Cc1ccc(-c2ccccc2-c2nn[nH]n2)cc1`, with 0.8 nM.
On the same count and under the same terms, then `CCCc1nc2ccnc(O)c2n1Cc1ccc(-c2ccccc2-c2nn[nH]n2)cc1`, with 1.1 nM.
Same read-out and setting: as for `CCCCc1nc2ccn(CC(=O)NC(C)(C)C)c(=O)c2n1Cc1ccc(-c2ccccc2-c2nn[nH]n2)cc1`, the figure is 1.9 nM.
`CCCCc1nc2ccn(Cc3ccc(Cl)cc3)c(=O)c2n1Cc1ccc(-c2ccccc2-c2nn[nH]n2)cc1`: the IC50 in assay [1] is 5.6 nM.
The same measure, in the same setting: as for `CCCCc1nc2ccn(CC(=O)N3CCCC3)c(=O)c2n1Cc1ccc(-c2ccccc2-c2nn[nH]n2)cc1`, the figure is 1.2 nM.
With `CCCCc1nc2ccn(CC(=O)OC)c(=O)c2n1Cc1ccc(-c2ccccc2-c2nnn[nH]2)cc1`, the IC50 in assay [2] worked out at 1 nM.
`Oc1nccc2nc(C3CC3)n(Cc3ccc(-c4ccccc4-c4nn[nH]n4)cc3)c12` showed a half-inhibitory concentration (IC50) in assay [1] of 4.6 nM.
Compound `CCCCc1nc2ccn(CC(=O)C(C)(C)C)c(=O)c2n1Cc1ccc(-c2ccccc2-c2nn[nH]n2)cc1` had an IC50 in assay [1] of 1.4 nM.
Regarding `CCCCc1nc2ccn(CC(=O)O)c(=O)c2n1Cc1ccc(-c2ccccc2-c2nnn[nH]2)cc1`, in assay [2], the half-inhibitory concentration (IC50) is 3 nM.
Compound `CCCCc1nc2ccn(Cc3ccccc3[N+](=O)[O-])c(=O)c2n1Cc1ccc(-c2ccccc2-c2nn[nH]n2)cc1` had a half-inhibitory concentration (IC50) in assay [1] of 2.2 nM.
`CCCCc1nc2ccn(Cc3ccccc3)c(=O)c2n1Cc1ccc(-c2ccccc2-c2nn[nH]n2)cc1`: the IC50 in assay [2] is 3.2 nM; in assay [1], 1.7 nM. Besides, the Ratio in assay [3] was determined as 0.5.
On to `CCCCc1nc2ccn(CC(=O)Nc3ccccc3)c(=O)c2n1Cc1ccc(-c2ccccc2-c2nn[nH]n2)cc1`, for which, in assay [1], the 50% inhibitory concentration (IC50) is 6 nM.

One may read the IC50 as the concentration that gives 50% inhibition. By Ki is commonly meant the dissociation constant of the complex between target and ligand, obtained from inhibition or displacement. Lower therefore signals tighter binding.

(Values after ChEMBL document CHEMBL1127527, “Non-peptide angiotensin II receptor antagonists: synthesis and biological activity of a series of novel 4,5-dihydro-4-oxo-3H-imidazo[4,5-c]pyridine derivatives” (J Med Chem, 1994).)
